Screening results: PubChem, several laboratories
m5-HT2A agonist: activates the mouse 5-HT2A serotonin receptor | CHO-K1 mHTR2A beta-arrestin complementation, luminescence; percent of 30 µM serotonin response | AID 624169 | P35363 | activation, % at 7.6 µM | actives 0.66% (n = 360,000);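 active = activation above a run cutoff, the mean activation of all tested compounds plus 3 SD, cut at about 14% in these data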;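 note: 0% = plate median of compound wells and 100% = 30 µM serotonin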
APJ agonist: activates the human apelin receptor APJ. CHO-K1 APJ PathHunter beta-arrestin, luminescence; 0% DMSO wells, 100% apelin. activation, % at 20 µM. P35414. actives 0.11% (n = 330,000);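 active = activation more than six SD over the plate average, tested at 20 µM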;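 note: 0% = DMSO alone and 100% = apelin-13 at 10 nM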
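Assay system: CHO-K1 APJ beta-arrestin complementation cell line / Compound: single test compound dose, 20 µM final, 1% DMSO / Times: overnight seeding, 90 min compound at 25 °C, 1 h detection / Technique: beta-gal luminescence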
EBI2 antag: antagonists of human EBI2 receptor; P32249; EBI2 beta-arrestin recruitment, luminescence, 7a,25-OHC stimulated; inhibition, % at 5 µM; actives 0.81% (n = 360,000); AID 651636; in the data active = inhibition above about 38%;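 note: enzyme fragment complementation signal reports receptor beta-arrestin coupling in cells; 0% = agonist plus DMSO wells and 100% = wells without agonist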
Target sequence (P32249 whole entry, looked up, the tested form may be a part): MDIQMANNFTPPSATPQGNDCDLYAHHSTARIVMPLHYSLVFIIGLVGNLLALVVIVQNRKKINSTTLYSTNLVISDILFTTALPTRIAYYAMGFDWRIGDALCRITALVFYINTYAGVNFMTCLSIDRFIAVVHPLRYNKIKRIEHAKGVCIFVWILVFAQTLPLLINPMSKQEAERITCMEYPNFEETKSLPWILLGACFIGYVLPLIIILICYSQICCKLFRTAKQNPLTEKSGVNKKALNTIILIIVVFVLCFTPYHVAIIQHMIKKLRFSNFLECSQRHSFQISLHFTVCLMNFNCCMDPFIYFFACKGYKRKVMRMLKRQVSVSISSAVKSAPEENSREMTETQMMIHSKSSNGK
CXCR6 inh: CXCR6 (human) receptor inhibition. AID 602244. O00574. actives 0.36% (n = 360,000). inhibition, % at 20 µM. CHO-K1 PathHunter CXCR6 beta-arrestin, luminescence; in the data active = inhibition above about 34%, passing the limit was not always enough;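 note: antagonist mode with CXCL16 agonist at 10 nM final; 0% = 10 nM CXCL16 with DMSO and 100% = unstimulated wells without agonist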
APJ antag: blocks the human apelin receptor APJ; inhibition, % at 20 µM; actives 0.32% (n = 330,000); CHO-K1 APJ beta-arrestin complementation, luminescence;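 active = inhibition above about 40% at 20 µM, limit read from the data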;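 note: cells challenged with 10 nM apelin-13 agonist together with compound; plate controls were apelin-13 plus DMSO wells for no effect and DMSO wells lacking apelin-13 for full effect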
CCR6 antagonist: CCR6 (human) receptor antagonism; P51684; CHO-K1 CCR6 PathHunter beta-arrestin, luminescence, CCL20-stimulated; inhibition, % at 20 µM; actives 0.49% (n = 340,000);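 active = compounds whose inhibition of the agonist-driven luminescence signal at 20 µM reaches about 50%, limit read from the data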;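 note: cells stimulated with CCL20 at 14 nM final; plate controls were DMSO with CCL20 for no effect and DMSO without agonist for full effect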
OPRM1 ag: activates human mu opioid receptor in HTR2A counterscreen | shares compounds with m5-HT2A agonist | U2OS OPRM1 beta-arrestin PathHunter, luminescence; DMSO 0%, DAMGO 9.3 µM 100% | activation, % at 9.3 µM | actives 5.3% (n = 2,300) | AID 624380;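 active = mean activation above the mean of DMSO-only wells plus 3 SD, cut at about 0.5% in these data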
m5-HT2A ag conf: confirmation of mouse HTR2A serotonin receptor agonists; actives 19% (n = 2,300); shares compounds with m5-HT2A agonist; CHO-K1 PathHunter beta-arrestin recruitment, luminescence; DMSO 0%, 30 µM serotonin 100%; activation, % at 7.6 µM;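 active = mean activation across triplicates above the hit threshold derived in the original primary screen, cut at about 15% in these data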
Active calls of the source: *; / = no result shown. A selection: hits, their analogues and other compounds. The true share with any hit is near 2.1%.

SMILES	m5-HT2A agonist	APJ agonist	EBI2 antag	CXCR6 inh	APJ antag	CCR6 antagonist	OPRM1 ag	m5-HT2A ag conf
Cc1cc(F)ccc1NC(=O)C1CCN(S(=O)(=O)c2ccc3c(c2)CCCC(=O)N3)CC1	0	0	-6	-7	-52	5	/	/
CCOC(=O)C(NC(=O)C1C(C)N1S(=O)(=O)c1ccc(C)cc1)C(=O)OCC (centres undefined)	16*	8	-8	3	-6	8	-1	-3
Cc1ccc(-c2cc(C(F)(F)F)nn2-c2ccc(S(N)(=O)=O)cc2)cc1	20*	9	5	2	-8	15	1.1*	25*
O=C(Nc1ccc(Cl)cc1)Nc1nc(-c2ccccc2O)cs1	14*	2	10	-23	-27	-10	0	2
CCOC(=O)C1(C)CCCCCN1C(=O)c1ccc(OC)cc1 (centres undefined)	16*	/	2	4	/	/	-1	-4
O=C(Nc1ccccc1Cl)c1ccccc1CC(O)(c1ccccc1)c1ccccc1	21*	/	13	-9	/	/	0	-4
CCOC(=O)C1=NOC2COC3(CCN(c4ncccn4)CC3)OCC12 (centres undefined)	15*	-3	-4	4	0	2	0.6*	6
Cc1[nH]c2ccccc2c1C(c1ccccn1)N1CCC(C(N)=O)CC1 (centres undefined)	17*	-6	-1	-4	22	3	0	-5
CCOc1ccc(Br)cc1CNCc1cccnc1	-4	-1	0	5	2	2	/	/
Cc1cc2c(=O)[nH]c(N)nc2[nH]1	16*	/	-4	-5	/	/	0	1
Cc1nnc(SCC(=O)N(C)C2CCS(=O)(=O)C2)n1Cc1ccccc1 (centres undefined)	3	-2	-2	-1	-14	-1	/	/
Cc1ccc(OCC(=O)Nc2ccc(N3CCOCC3)cc2)cc1	-2	4	11	-5	-5	4	/	/
Cc1ccc(SCC(=O)NCc2ccccc2)cc1	-3	0	18	6	8	1	/	/
CCN(CCNC(=O)C1CCCN(S(=O)(=O)c2cnc[nH]2)C1)c1ccccc1 (centres undefined)	6	-3	-16	2	-2	-5	/	/
Cc1ccc(Cn2cc(CN3CC(N4CCN(Cc5cccc(C)c5)CC4)CS3(=O)=O)nn2)cc1 (centres undefined)	5	/	4	8	/	/	/	/
CCOc1ccccc1CN1CCNC(=O)C1CC(=O)NCCN1CCOC1=O (centres undefined)	15*	-1	-10	0	3	12	0	-3
Cc1onc(-c2ccccc2)c1C(=O)Nc1ccc(NC(=O)c2c(-c3ccccc3)noc2C)cc1	19*	-3	0	-5	4	-1	0	-4
COc1cccc(CN2CCN(c3ncccn3)CC2)c1OC	25*	-6	8	8	12	8	-1	81*
COC(=O)c1cc2c(C)nn(-c3ccccc3)c2s1	0	-1	9	-6	-2	-7	/	/
O=C(Cn1ccccc1=S)c1ccc(Cl)c(Cl)c1	-1	-2	3	8	8	16	/	/
CC(=O)c1c(C)[nH]c(C(=O)Nc2ccccn2)c1C	15*	-2	-9	-7	25	-2	-1	-1
COc1ccc(-c2nc3c4ccccc4ccn3c2Cc2ccc(C)cc2)cc1OC	-4	/	28	9	/	/	/	/
c1ccc(COc2ccc(Nc3ncnc4nc[nH]c34)cc2)cc1	17*	0	3	-15	-2	-8	-1	-7
CCN(CC)C(=O)C1=C(C)N(CCCOC)C(=O)C(CC(=O)NCC2CCCCC2)C1 (centres undefined)	-2	/	-9	1	/	/	/	/
Cc1cc(Cl)ccc1OC(C)C(=O)NC(C)C1CCCO1 (centres undefined)	16*	-6	6	6	11	7	0	-3
SMILES	m5-HT2A agonist	APJ agonist	EBI2 antag	CXCR6 inh	APJ antag	CCR6 antagonist	OPRM1 ag	m5-HT2A ag conf
Cc1onc(-c2c(Cl)cccc2Cl)c1C(=O)N1CCOCC1	17*	-1	5	4	4	16	0	0
CC(=O)Nc1ccc(S(=O)(=O)N2c3ccccc3NC(=O)CC2C)c(Cl)c1 (centres undefined)	17*	2	-2	0	-6	6	0	-1
COc1cccc(Cn2c(=O)c3[nH]cnc3n(-c3ccccc3C)c2=O)c1	-3	-3	-3	2	7	17	/	/
O=C1NC(C(F)(F)F)(C(F)(F)F)N=C2SC=CN12	-5	-3	-9	-11	-1	-13	/	/
N=C1/C(=C\c2ccc(-c3cccc(Cl)c3)o2)C(=O)N=C2SC=C(c3ccccc3)N12	-6	0	0	12	11	43	/	/
CC(OC(=O)CCCN=C1NS(=O)(=O)c2ccccc21)C(=O)Nc1ccccc1F (centres undefined)	25*	-8	4	-10	-10	5	-1	-4
CC(C)(C)OC(=O)NCCc1nnc(SCc2c(Cl)cccc2Cl)o1	15*	0	0	2	21	-7	0	3
COc1ccc(OC)c(S(=O)(=O)N(C)CC(=O)Nc2ccccc2OC)c1	16*	-4	6	9	-6	15	-1	-5
CC(C)(C)n1nnnc1C(c1cccs1)N1CCN(C(=O)c2ccco2)CC1 (centres undefined)	-4	-8	-11	0	-8	-6	/	/
CN(C)c1cc(Nc2ccc(O)cc2)c([N+](=O)[O-])c2nonc12	-3	-1	-2	16	-11	26	/	/
O=C(NCCCN1CCOCC1)c1cccc(S(=O)(=O)Nc2ccccc2Cl)c1	3	-3	4	4	3	12	/	/
CC(/C=N/NC(=S)Nc1cccc(S(=O)(=O)N(C)C)c1)c1ccccc1 (centres undefined)	-2	1	5	0	9	7	/	/
O=C(CCC(=O)OCC(=O)c1ccc(Br)cc1)NC1CCCCC1	-3	-7	-2	0	17	12	/	/
O=C(O)c1ccc(S(=O)(=O)N2CCC3(CC2)CC(=O)c2ccccc2O3)cc1	19*	-2	-7	9	-49	11	0	2
OCCNc1nc2ccccc2nc1NCCO	23*	-1	4	-1	3	-3	0	1
Cc1ccnc(NC(=O)c2cccc(NC(=O)CC3SC(N4CCCCC4)=NC3=O)c2)c1 (centres undefined)	15*	2	-3	-2	-42	6	0	-1
